The source made the active and inactive calls. The rule behind the calls is not given here.
What was measured:
[1] = test system: HT-29; assay: Cytotoxicity against human HT-29 cells after 72 hrs by XTT/PMS method; type: functional, cell-based; conditions: HT-29, 72 h
How it was run: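 HT-29 colorectal adenocarcinoma cells in McCoy's 5A with 10% FBS, seeded at 5000 cells/well the day before. DMSO stocks serially diluted to 20 µM–2 pM final, exposed 72 h. XTT 0.1 mg/mL with 25 µM PMS added for 1 h. Formazan read at 492 nm, corrected at 690 nm. IC50 from triplicate experiments.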

[2] = molecular target: Tubulin (Sus scrofa, UniProt P02554+P02550); assay: Binding affinity to porcine tubulin after 1 hr by spectrofluorometric analysis; type: protein assay
How it was run: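 Purified porcine tubulin (0.5 µM) in MES buffer pH 6.8 at 37 °C, titrated with compound. Kd derived from the quenching titration.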

[3] = molecular target: T1, Tubulin (Sus scrofa) (UniProt P02554+P02550); assay: Ratio of compound Kd to plinabulin Kd for porcine tubulin; type: protein assay
[4] = test system: HT-29; assay: Ratio of compound IC50 to plinabulin IC50 for human HT-29 cells; type: functional
[5] = molecular target: T1, Tubulin (Sus scrofa); assay: Binding affinity to porcine tubulin at 2 uM incubated for 30 mins by SDS-PAGE analysis; type: protein assay
How it was run: (§1)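 Tubulin (2 µM) in MES buffer pH 6.8 with 1 mM GTP and 2% DMSO, incubated with compound 30 min at 37 °C. Irradiated at 365 nm, 10 cm, on ice, 0–30 s. Separated by 10% SDS–PAGE and blotted to PVDF. Labelled tubulin detected with streptavidin–HRP/ECL chemiluminescence.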

[6] = molecular target: T1, Tubulin (Sus scrofa); assay: Binding affinity to porcine tubulin at 2 uM incubated for 30 mins followed by UV irradiation at 365 nm at distance of 10 cm on ice by SDS-PAGE analysis; type: protein assay; conditions: TDE = time-dependent effect; how it was run: as §1
[7] = molecular target: T1, Tubulin (Sus scrofa); assay: Binding affinity to porcine tubulin incubated for 30 mins followed by UV irradiation at 365 nm for 30 seconds at distance of 10 cm on ice by SDS-PAGE analysis; type: protein assay; how it was run: as §1
[8] = molecular target: T1, Tubulin (Sus scrofa); assay: Binding affinity to porcine tubulin at 2 uM incubated for 30 mins followed by UV irradiation at 365 nm at distance of 10 cm on ice by SDS-PAGE analysis in presence of plinabulin; type: protein assay
How it was run: (§2)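 Competition labelling. […] Probe (2 µM, 2% DMSO final) was then added for 30 min at 37 °C. Irradiated at 365 nm, 10 cm, on ice for 30 s. Read by 10% SDS–PAGE and streptavidin–HRP/ECL blot.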

[9] = molecular target: T1, Tubulin (Sus scrofa); assay: Binding affinity to porcine tubulin at 2 uM incubated for 30 mins followed by UV irradiation at 365 nm at distance of 10 cm on ice by SDS-PAGE analysis in presence of colchicine; type: protein assay; how it was run: as §2
[10] = molecular target: T1, Tubulin (Sus scrofa); assay: Binding affinity to porcine tubulin at 2 uM incubated for 30 mins followed by UV irradiation at 365 nm at distance of 10 cm on ice by SDS-PAGE analysis in presence of D-biotin; type: protein assay; how it was run: as §2

T1 sequence (P02550 whole entry, looked up): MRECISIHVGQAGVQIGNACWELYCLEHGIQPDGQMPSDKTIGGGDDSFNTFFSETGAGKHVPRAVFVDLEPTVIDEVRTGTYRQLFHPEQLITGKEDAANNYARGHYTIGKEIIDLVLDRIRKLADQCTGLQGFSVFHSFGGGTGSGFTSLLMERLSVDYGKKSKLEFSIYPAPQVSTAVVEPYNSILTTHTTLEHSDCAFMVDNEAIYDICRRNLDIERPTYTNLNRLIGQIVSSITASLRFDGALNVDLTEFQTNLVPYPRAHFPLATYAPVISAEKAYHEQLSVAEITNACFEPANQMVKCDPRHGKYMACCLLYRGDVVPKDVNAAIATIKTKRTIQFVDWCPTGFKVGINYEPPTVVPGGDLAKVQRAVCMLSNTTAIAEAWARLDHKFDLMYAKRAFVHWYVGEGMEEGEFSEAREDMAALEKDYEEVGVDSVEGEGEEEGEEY
T1 sequence (P02554 whole entry, looked up): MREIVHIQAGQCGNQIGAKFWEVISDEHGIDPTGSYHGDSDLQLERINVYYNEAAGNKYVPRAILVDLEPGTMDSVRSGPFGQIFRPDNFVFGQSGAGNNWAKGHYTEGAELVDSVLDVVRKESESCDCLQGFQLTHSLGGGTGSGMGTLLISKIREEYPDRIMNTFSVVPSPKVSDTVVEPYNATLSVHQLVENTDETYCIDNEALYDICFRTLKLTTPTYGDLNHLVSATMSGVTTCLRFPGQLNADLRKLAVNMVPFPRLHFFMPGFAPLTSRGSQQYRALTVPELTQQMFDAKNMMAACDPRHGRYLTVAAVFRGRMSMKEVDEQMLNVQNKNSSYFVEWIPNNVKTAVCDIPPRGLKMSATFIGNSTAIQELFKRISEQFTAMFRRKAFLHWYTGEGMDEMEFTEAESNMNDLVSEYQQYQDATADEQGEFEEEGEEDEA

Kd [2] [nM]	Ratio [3]	Activity [5]	Activity [6]	Activity [7]	Activity [8]	Activity [9]	Activity [10]	Compound	IC50 [1] [nM]	Ratio IC50 [4]
–	–	–	–	–	–	–	–	COc1cc2c(c(OC)c1OC)-c1ccc(OC)c(=O)cc1[C@@H](NC(C)=O)CC2 [COLCHICINE]	16.6	–
17900	17	inactive	tde	Dose-dependent effect	inactive	inactive	inactive	CC(C)(Cc1cn(CCCNC(=O)CCCCCNC(=O)CCCCCNC(=O)CCCC[C@@H]2SC[C@@H]3NC(=O)N[C@@H]32)nn1)c1ocnc1/C=c1\[nH]c(=O)/c(=C/c2cccc(C(=O)c3ccccc3)c2)[nH]c1=O (stereo in doubt)	9790	725
–	–	–	–	–	–	–	–	CC(C)(C)c1[nH]cnc1/C=c1\[nH]c(=O)/c(=C/c2ccccc2)[nH]c1=O [PLINABULIN]	13.5	–
